The text below walks through data of ChEMBL document CHEMBL4261585, “Synthesis of 1,2,3-triazole linked 4(3H)-Quinazolinones as potent antibacterial agents against multidrug-resistant Staphylococcus aureus” (Eur J Med Chem, 2018).

Data set [1] has as its system Staphylococcus aureus. The data set is described as follows: Antibacterial activity against methicillin-resistant Staphylococcus aureus NR10186 by CLSI method. It is filed as functional. In short, it runs like this:
(§1)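 Broth microdilution to CLSI. A single colony from Mueller-Hinton agar is grown overnight in cation-supplemented MHB at 37 °C with shaking, 18–24 h. Levofloxacin is the reference. MIC is the lowest concentration with no visible growth, from three independent runs in duplicate.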

Data set [2] has as its system Klebsiella pneumoniae. The data set is described as follows: Antibacterial activity against Klebsiella pneumoniae ATCC BAA-1705 after 16 to 18 hrs by CLSI method. It is filed as functional. The gist of the method: (§2)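 Broth microdilution MIC per CLSI. A single colony from Mueller-Hinton agar is grown overnight in cation-supplemented Mueller-Hinton broth (37 °C, shaking, 18–24 h). Incubation is 37 °C for 16–18 h. MIC is the lowest concentration with no visible growth. Three independent runs, each in duplicate.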

The subject of data set [3] is Staphylococcus aureus. The data set is described as follows: Antibacterial activity against vancomycin-resistant Staphylococcus aureus VRS1 by CLSI method. The class given is functional. The gist of the method: as §1
Data set [4] concerns Staphylococcus aureus. Put plainly: Antibacterial activity against vancomycin-resistant Staphylococcus aureus VRS12 by CLSI method. It is filed as functional. The gist of the method: as §1
The subject of data set [5] is Escherichia coli. The data set is described as follows: Antibacterial activity against Escherichia coli ATCC 25922 after 16 to 18 hrs by CLSI method. It is filed as functional. In short, it runs like this: as §2
A short description of data set [6]: Selectivity index, ratio of CC50 for African green monkey Vero cells to MIC for Staphylococcus aureus ATCC 29213. It is filed as toxicity. The note with it: read-out: Selectivity Index. In short, it runs like this: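 Selectivity index is calculated as the Vero CC50 divided by the MIC against S. aureus ATCC 29213. CC50 comes from a 72 h MTT assay at 100–5 mg/L. MIC comes from CLSI broth microdilution at ~10⁶ CFU/mL, 37 °C, 16–18 h.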

A short description of data set [7]: Cytotoxicity against African green monkey Vero cells after 72 hrs by MTT assay. It is filed as cell-based. The conditions noted are these: chlorocebus sabaeus. The gist of the method:
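Vero cells are seeded at ~10³ per well and held 24 h at 37 °C, 5% CO₂. Compound at 100–5 mg/L is then added for 72 h. MTT is added at […], and formazan is dissolved in DMSO and read at 540 nm. CC50 is the lowest concentration giving 50% loss of viability. Doxorubicin is the positive control. Triplicate experiments.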

The test system of data set [8] is Acinetobacter baumannii. The data set is described as follows: Antibacterial activity against Acinetobacter baumannii BAA-1605 after 16 to 18 hrs by CLSI method. The class given is functional. In short, it runs like this:
as §2

Data set [9] concerns Staphylococcus aureus. The data set is described as follows: Antibacterial activity against methicillin-resistant Staphylococcus aureus NR10194 by CLSI method. The class given is functional. In short, it runs like this:
as §1

The test system of data set [10] is Staphylococcus aureus. Put plainly: Antibacterial activity against methicillin-resistant Staphylococcus aureus NR10193 by CLSI method. The class given is functional. In short, it runs like this:
as §1

In data set [11] the test system is Staphylococcus aureus. The data set is described as follows: Antibacterial activity against methicillin-resistant Staphylococcus aureus NR119 by CLSI method. The class given is functional. In short, it runs like this: as §1
Data set [12] relates to Acinetobacter baumannii. Put plainly: Antibacterial activity against Acinetobacter baumannii BAA-1605 after 16 to 18 hrs in presence of PMBN by CLSI method. The class given is functional. The gist of the method:
(§3)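 MIC per CLSI broth microdilution with compound combined with a sub-lethal level of polymyxin B nonapeptide. Inoculum is ~10⁶ CFU/mL in cation-supplemented Mueller-Hinton broth. Incubation is 37 °C for 16–18 h. MIC is read as the absence of visible growth. Three independent runs, each in duplicate.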

For data set [13], the system named is Mycolicibacterium fortuitum. Put plainly: Antimycobacterial activity against Mycobacterium fortuitum by pesto blue-dye based broth microdilution assay. The class given is functional.
Data set [14] relates to Staphylococcus aureus. Put plainly: Antibacterial activity against methicillin-resistant Staphylococcus aureus NR10198 by CLSI method. It is filed as functional. The gist of the method:
as §1

Data set [15] has as its system Mycobacteroides chelonae. Put plainly: Antimycobacterial activity against Mycobacterium chelonae by pesto blue-dye based broth microdilution assay. The class given is functional. (In general: Dilution methods test growth across graded concentrations, often in twofold steps.)
In data set [16] the test system is Staphylococcus aureus. The data set is described as follows: Antibacterial activity against vancomycin-resistant Staphylococcus aureus VRS4 by CLSI method. It is filed as functional. In short, it runs like this:
as §1

Data set [17] relates to Mycobacteroides abscessus. The data set is described as follows: Antimycobacterial activity against Mycobacterium abscessus by pesto blue-dye based broth microdilution assay. The class given is functional.
The test system of data set [18] is Mycobacterium tuberculosis. The data set is described as follows: Antimycobacterial activity against Mycobacterium tuberculosis H37Rv ATCC 27294 after 7 days by pesto blue-dye based broth microdilution assay. It is filed as functional. The conditions noted are these: H37Rv ATCC 27294, 168 h. In short, it runs like this: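 Broth microdilution in Middlebrook 7H9 with 10% ADC-Tween-80 (0.2% glycerol, 0.05% Tween-80). Compound is added from 10 mg/mL DMSO stocks as two-fold dilutions, 64–0.5 mg/L. Plates are incubated 7 days at 37 °C and read with PrestoBlue resazurin dye. MIC is the lowest concentration inhibiting visible growth, three replicates in duplicate.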

The subject of data set [19] is Staphylococcus aureus. Put plainly: Antibacterial activity against methicillin-sensitive Staphylococcus aureus ATCC 29213 by CLSI method. It is filed as functional. The gist of the method: as §1
Data set [20] deals with Staphylococcus aureus. The data set is described as follows: Antibacterial activity against methicillin-resistant Staphylococcus aureus NR10129 by CLSI method. The class given is functional. The gist of the method: as §1
For data set [21], the system named is Staphylococcus aureus. The data set is described as follows: Antibacterial activity against methicillin-resistant Staphylococcus aureus NR10192 by CLSI method. It is filed as functional. The gist of the method: as §1
Data set [22] concerns Staphylococcus aureus. The data set is described as follows: Antibacterial activity against Staphylococcus aureus ATCC 29213 after 16 to 18 hrs by CLSI method. It is filed as functional. In short, it runs like this: as §2
Data set [23] has as its system Staphylococcus aureus. The data set is described as follows: Antibacterial activity against methicillin-resistant Staphylococcus aureus NR10191 by CLSI method. It is filed as functional. The gist of the method:
as §1

Data set [24] concerns Escherichia coli. Put plainly: Antibacterial activity against Escherichia coli ATCC 25922 after 16 to 18 hrs in presence of PMBN by CLSI method. It is filed as functional. In short, it runs like this:
as §3

The test system of data set [25] is Pseudomonas aeruginosa. Put plainly: Antibacterial activity against Pseudomonas aeruginosa ATCC 27853 after 16 to 18 hrs by CLSI method. The class given is functional. In short, it runs like this: as §2

Molecules are shown by their SMILES. In brackets after ≈: the same amount, converted by molar mass.

For `N#Cc1ccc(/C=C/c2nc3ccccc3c(=O)n2-c2cccc(OCc3cn(Cc4ccccc4)nn3)c2)cc1`, the MIC – broadly, the lowest concentration that inhibits growth of the organism – in [1] was 2 µg/mL (≈ 3.73 µM); in data set [2], > 64 µg/mL; in [3], 32 µg/mL (≈ 59.6 µM); in [4], 2 µg/mL (≈ 3.73 µM); in [5] it was > 64 µg/mL; in [8], > 64 µg/mL. Also, the minimal inhibitory concentration (MIC) in [9] was 1 µg/mL (≈ 1.86 µM); in data set [10], 2 µg/mL (≈ 3.73 µM); in data set [11], 2 µg/mL (≈ 3.73 µM); in [12], > 64 µg/mL; in [13], > 64 µg/mL; in data set [14], 2 µg/mL (≈ 3.73 µM). For the same compound, the MIC in data set [15] was > 64 µg/mL; in data set [16], 2 µg/mL (≈ 3.73 µM); in data set [17] it was > 64 µg/mL; in [18], > 64 µg/mL; in data set [19], 1 µg/mL (≈ 1.86 µM); in [20], 2 µg/mL (≈ 3.73 µM). In addition, the MIC is 1 µg/mL (≈ 1.86 µM) in [21]; 0.5 µg/mL (≈ 0.932 µM) in data set [22]; 1 µg/mL (≈ 1.86 µM) in data set [23]; > 64 µg/mL in data set [24]; > 64 µg/mL in data set [25]. For the same compound, the selectivity ratio in data set [6] came to 40. For the same compound, the CC50 – broadly, the concentration that lowers cell viability or growth by half – at 72 h in data set [7] was found to be 20 µg/mL (≈ 37.3 µM).

With `CO[C@H]1/C=C/O[C@@]2(C)Oc3c(C)c(O)c4c(O)c(c(/C=N/N5CCN(C)CC5)c(O)c4c3C2=O)NC(=O)/C(C)=C\C=C\[C@H](C)[C@H](O)[C@@H](C)[C@@H](O)[C@@H](C)[C@H](OC(C)=O)[C@@H]1C` [RIFAMPIN], the minimum inhibitory concentration (MIC) was determined as 4 µg/mL (≈ 4.86 µM) in data set [5], 4 µg/mL (≈ 4.86 µM) in data set [8], 0.25 µg/mL in data set [12] and 0.125 µg/mL in [24].

Take `N#Cc1ccc(/C=C/c2nc3ccccc3c(=O)n2-c2cccc(OCc3cn(-c4cccc(Cl)c4)nn3)c2)cc1`: the MIC in data set [1] is 0.5 µg/mL (≈ 0.898 µM); in [2], > 64 µg/mL; in data set [3], 32 µg/mL (≈ 57.4 µM); in data set [4] it was 2 µg/mL (≈ 3.59 µM); in data set [5], > 64 µg/mL; in data set [8], > 64 µg/mL. Further, the minimal inhibitory concentration (MIC) was 0.5 µg/mL (≈ 0.898 µM) in [9]; 1 µg/mL (≈ 1.8 µM) in [10]; 0.5 µg/mL (≈ 0.898 µM) in data set [11]; > 64 µg/mL in data set [12]; > 64 µg/mL in [13]; 0.5 µg/mL (≈ 0.898 µM) in data set [14]. Moreover, the MIC in data set [15] was > 64 µg/mL; in data set [16], 0.5 µg/mL (≈ 0.898 µM); in [17], > 64 µg/mL; in data set [18], > 64 µg/mL; in [19], 0.5 µg/mL (≈ 0.898 µM); in [20], 0.5 µg/mL (≈ 0.898 µM). The MIC is 0.5 µg/mL (≈ 0.898 µM) in data set [21]; 0.5 µg/mL (≈ 0.898 µM) in [22]; 1 µg/mL (≈ 1.8 µM) in data set [23]; > 64 µg/mL in [24]; > 64 µg/mL in data set [25]. In data set [6], the selectivity ratio is 80. In [7], this compound registered a CC50 at 72 h of 40 µg/mL (≈ 71.8 µM).
